Measurements: ChEMBL document CHEMBL4689842, “EUbOPEN Chemogenomics Library wave 1” (2021)

System: Fibroblast
Assay: Multiplex assay against human fibroblast
Assay type: toxicity, cell-based
Summary of the method: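 With compound added, live cells were imaged on a CQ1 microscope at 37°C and 5% CO2; staining with Hoechst33342, BioTracker Green Microtubule Cytoskeleton Dye, MitoTracker Red and Annexin V Alexa Fluor 680 had been done at seeding. The CellPathfinder machine-learning gating scheme split cells into Hoechst high-intensity objects or normal cells, normal cells into healthy, pyknosed or fragmented nuclei, and pyknosed cells into mitotic or apoptotic. The tubulin, mitochondrial-mass and membrane-permeability phenotypes are per cents of healthy-nucleus cells.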

[1] = 12 h, 1 µM, compound concentration 1 uM, replicate 1
[2] = 12 h, 1 µM, compound concentration 1 uM, replicate 2
[3] = 12 h, 10 µM, compound concentration 10 uM, replicate 1
[4] = 12 h, 10 µM, compound concentration 10 uM, replicate 2
[5] = 24 h, 1 µM, compound concentration 1 uM, replicate 1
[6] = 24 h, 1 µM, compound concentration 1 uM, replicate 2
[7] = 24 h, 10 µM, compound concentration 10 uM, replicate 1
[8] = 24 h, 10 µM, compound concentration 10 uM, replicate 2
[9] = 48 h, 1 µM, compound concentration 1 uM, replicate 1
[10] = 48 h, 1 µM, compound concentration 1 uM, replicate 2
[11] = 48 h, 10 µM, compound concentration 10 uM, replicate 1
[12] = 48 h, 10 µM, compound concentration 10 uM, replicate 2

Nc1nc2c(c(N3CCNCC3)n1)CCC1=C2[C@@H]2CCCC[C@@H]2O1
Population Apoptotic (%) [1]: 67%
Population Fragmented Nuclei (%) [1]: 37%
Population Healthy Nuclei (%) [1]: 42%
Population Hoechst High Intensity Objects (%) [1]: 15%
Population Membrane Permeable-Phenotype (%) [1]: 10%
Population Mitochondria Different-Phenotype (%) [1]: 1%
Population Mitotic Cells (%) [1]: 32%
Population Normal (%) [1]: 84%
Population Pyknosed Nuclei (%) [1]: 20%
Population Tubulin-Different-Phenotype (%) [1]: 20%
Total Cell Count [1]: 182
Population Apoptotic (%) [2]: 0%
Population Fragmented Nuclei (%) [2]: 20%
Population Healthy Nuclei (%) [2]: 61%
Population Membrane Permeable-Phenotype (%) [2]: 8%
Population Mitochondria Different-Phenotype (%) [2]: 27%
Population Mitotic Cells (%) [2]: 100%
Population Pyknosed Nuclei (%) [2]: 18%
Population Tubulin-Different-Phenotype (%) [2]: 21%
Total Cell Count [2]: 71
Population Apoptotic (%) [3]: 56%
Population Fragmented Nuclei (%) [3]: 22%
Population Healthy Nuclei (%) [3]: 34%
Population Hoechst High Intensity Objects (%) [3]: 42%
Population Membrane Permeable-Phenotype (%) [3]: 4%
Population Mitochondria Different-Phenotype (%) [3]: 13%
Population Mitotic Cells (%) [3]: 43%
Population Normal (%) [3]: 57%
Population Pyknosed Nuclei (%) [3]: 43%
Population Tubulin-Different-Phenotype (%) [3]: 52%
Total Cell Count [3]: 220
Population Apoptotic (%) [4]: 27%
Population Fragmented Nuclei (%) [4]: 9%
Population Healthy Nuclei (%) [4]: 68%
Population Hoechst High Intensity Objects (%) [4]: 3%
Population Membrane Permeable-Phenotype (%) [4]: 25%
Population Mitochondria Different-Phenotype (%) [4]: 87%
Population Mitotic Cells (%) [4]: 72%
Population Normal (%) [4]: 96%
Population Pyknosed Nuclei (%) [4]: 21%
Population Tubulin-Different-Phenotype (%) [4]: 92%
Total Cell Count [4]: 106
Population Apoptotic (%) [5]: 55%
Population Fragmented Nuclei (%) [5]: 30%
Population Healthy Nuclei (%) [5]: 50%
Population Hoechst High Intensity Objects (%) [5]: 24%
Population Membrane Permeable-Phenotype (%) [5]: 21%
Population Mitochondria Different-Phenotype (%) [5]: 2%
Population Mitotic Cells (%) [5]: 44%
Population Normal (%) [5]: 75%
Population Pyknosed Nuclei (%) [5]: 19%
Population Tubulin-Different-Phenotype (%) [5]: 47%
Total Cell Count [5]: 198
Population Apoptotic (%) [6]: 20%
Population Fragmented Nuclei (%) [6]: 22%
Population Healthy Nuclei (%) [6]: 57%
Population Hoechst High Intensity Objects (%) [6]: 8%
Population Membrane Permeable-Phenotype (%) [6]: 6%
Population Mitochondria Different-Phenotype (%) [6]: 20%
Population Mitotic Cells (%) [6]: 80%
Population Normal (%) [6]: 91%
Population Pyknosed Nuclei (%) [6]: 20%
Population Tubulin-Different-Phenotype (%) [6]: 16%
Total Cell Count [6]: 82
Population Apoptotic (%) [7]: 57%
Population Fragmented Nuclei (%) [7]: 20%
Population Healthy Nuclei (%) [7]: 36%
Population Hoechst High Intensity Objects (%) [7]: 45%
Population Membrane Permeable-Phenotype (%) [7]: 12%
Population Mitochondria Different-Phenotype (%) [7]: 16%
Population Mitotic Cells (%) [7]: 42%
Population Normal (%) [7]: 55%
Population Pyknosed Nuclei (%) [7]: 43%
Population Tubulin-Different-Phenotype (%) [7]: 43%
Total Cell Count [7]: 240
Population Apoptotic (%) [8]: 33%
Population Fragmented Nuclei (%) [8]: 8%
Population Healthy Nuclei (%) [8]: 46%
Population Hoechst High Intensity Objects (%) [8]: 2%
Population Membrane Permeable-Phenotype (%) [8]: 22%
Population Mitochondria Different-Phenotype (%) [8]: 79%
Population Mitotic Cells (%) [8]: 66%
Population Normal (%) [8]: 97%
Population Pyknosed Nuclei (%) [8]: 45%
Population Tubulin-Different-Phenotype (%) [8]: 69%
Total Cell Count [8]: 109
Population Apoptotic (%) [9]: 71%
Population Fragmented Nuclei (%) [9]: 44%
Population Healthy Nuclei (%) [9]: 45%
Population Hoechst High Intensity Objects (%) [9]: 34%
Population Membrane Permeable-Phenotype (%) [9]: 10%
Population Mitochondria Different-Phenotype (%) [9]: 1%
Population Mitotic Cells (%) [9]: 28%
Population Normal (%) [9]: 65%
Population Pyknosed Nuclei (%) [9]: 10%
Population Tubulin-Different-Phenotype (%) [9]: 22%
Total Cell Count [9]: 296
Population Apoptotic (%) [10]: 41%
Population Fragmented Nuclei (%) [10]: 34%
Population Healthy Nuclei (%) [10]: 56%
Population Membrane Permeable-Phenotype (%) [10]: 13%
Population Mitochondria Different-Phenotype (%) [10]: 2%
Population Mitotic Cells (%) [10]: 58%
Population Pyknosed Nuclei (%) [10]: 9%
Population Tubulin-Different-Phenotype (%) [10]: 36%
Total Cell Count [10]: 204
Population Apoptotic (%) [11]: 41%
Population Fragmented Nuclei (%) [11]: 20%
Population Healthy Nuclei (%) [11]: 50%
Population Hoechst High Intensity Objects (%) [11]: 49%
Population Membrane Permeable-Phenotype (%) [11]: 6%
Population Mitochondria Different-Phenotype (%) [11]: 11%
Population Mitotic Cells (%) [11]: 58%
Population Normal (%) [11]: 50%
Population Pyknosed Nuclei (%) [11]: 29%
Population Tubulin-Different-Phenotype (%) [11]: 58%
Total Cell Count [11]: 244
Population Apoptotic (%) [12]: 38%
Population Fragmented Nuclei (%) [12]: 27%
Population Healthy Nuclei (%) [12]: 49%
Population Hoechst High Intensity Objects (%) [12]: 47%
Population Membrane Permeable-Phenotype (%) [12]: 9%
Population Mitochondria Different-Phenotype (%) [12]: 10%
Population Mitotic Cells (%) [12]: 61%
Population Normal (%) [12]: 52%
Population Pyknosed Nuclei (%) [12]: 23%
Population Tubulin-Different-Phenotype (%) [12]: 52%
Total Cell Count [12]: 215
